In ChEMBL document CHEMBL1132122, “Synthesis and antimalarial activity of 11 dispiro-1,2,4,5-tetraoxane analogues of WR 148999. 7,8,15,16-Tetraoxadispiro[5.2.5.2]hexadecanes substituted at the 1 and 10 positions with unsaturated and polar functional groups” (J Med Chem, 1999):
pIC50: −log10 of the molar value.

Columns and labels:
Mus musculus [1] = experiment: In vivo evaluation for antimalarial activity against Plasmodium berghei in terms of survival days when administered subcutaneously in mice (Mus musculus); format: functional
In short: (§1)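 P. berghei ANKA infection in Moro SPF mice, groups of three. Treatment was one 100 mg/kg dose on day 1 post-infection, dissolved or suspended in 3% ethanol plus 7% Tween 80, given orally or subcutaneously. Read-out is mean survival time in days, compared with an untreated control group.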

Plasmodium falciparum [2] = experiment: In vitro antimalarial activity against drug-sensitive Plasmodium falciparum NF54
Mus musculus [3] = experiment: In vivo evaluation for antimalarial activity against Plasmodium berghei in percentage when administered orally in mice (Mus musculus); format: functional; set-up: concentration or dose not given beside the values
In short: (§2)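 Moro SPF mice infected with P. berghei ANKA, three per group. A single 100 mg/kg dose in 3% ethanol/7% Tween 80 (solution or suspension) was given on day 1 post-infection, po or sc. Activity is percent reduction of parasitemia on day 3 post-infection versus untreated controls.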

Mus musculus [4] = experiment: In vivo evaluation for antimalarial activity against Plasmodium berghei in percentage when administered subcutaneously in mice (Mus musculus); format: functional; set-up: concentration or dose not given beside the values; in short: as §2
Plasmodium falciparum [5] = experiment: In vitro antimalarial activity against chloroquine-resistant Plasmodium falciparum K1; format: functional, organism-based
In short: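 Tritiated hypoxanthine uptake assay (modified Desjardins method) on P. falciparum asexual cultures, run on chloroquine-resistant K1 and drug-sensitive NF54 strains.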

Mus musculus [6] = experiment: In vivo evaluation for antimalarial activity against Plasmodium berghei in terms of survival days when administered orally in mice (Mus musculus); format: functional; in short: as §1

Row | Compound | Survival (Mus musculus [1]) | pIC50 (Plasmodium falciparum [2]) | Activity (Mus musculus [3]) | Activity (Mus musculus [4]) | pIC50 (Plasmodium falciparum [5]) | Survival (Mus musculus [6])
1 | COC[C@H]1CCCCC12OOC1(CCCC[C@H]1COC)OO2 (some centres not stated) | 24.7 days | 7.80 | 18% | 100% | 7.82 | –
2 | CCOC(=O)C[C@H]1CCCCC12OOC1(CCCC[C@H]1CC(=O)OCC)OO2 (some centres not stated) | – | 8.19 | 0% | 0% | 8.21 | –
3 | O=C(O)CC[C@H]1CCCCC12OOC1(CCCC[C@H]1CCC(=O)O)OO2 (some centres not stated) | – | < 6.70 | – | – | < 6.70 | –
4 | OC[C@@H]1CCCCC12OOC1(CCCC[C@@H]1CO)OO2 (some centres not stated) | – | < 6.70 | – | – | < 6.70 | –
5 | CCOC(=O)CC[C@H]1CCCCC12OOC1(CCCC[C@H]1CCC(=O)OCC)OO2 (some centres not stated) | – | 7.80 | 0% | 0% | 7.85 | –
6 | O=C(O)C[C@H]1CCCCC12OOC1(CCCC[C@H]1CC(=O)O)OO2 (some centres not stated) | – | < 6.70 | – | – | < 6.70 | –
7 | c1ccc(COC[C@H]2CCCCC23OOC2(CCCC[C@H]2COCc2ccccc2)OO3)cc1 (some centres not stated) | – | 7.59 | 0% | 0% | 7.74 | –
8 | O=C(OC[C@H]1CCCCC12OOC1(CCCC[C@H]1COC(=O)c1ccccc1)OO2)c1ccccc1 (some centres not stated) | – | < 6.70 | – | – | < 6.70 | –
9 | c1ccc(C[C@H]2CCCCC23OOC2(CCCC[C@H]2Cc2ccccc2)OO3)cc1 (some centres not stated) | – | < 6.70 | – | – | < 6.70 | –
10 | C#CC[C@@H]1CCCCC12OOC1(CCCC[C@@H]1CC#C)OO2 (some centres not stated) | – | 7.89 | 0% | 9% | 7.89 | –
11 | C=CC[C@@H]1CCCCC12OOC1(CCCC[C@@H]1CC=C)OO2 (some centres not stated) | – | 7.64 | 93% | 15% | 7.72 | 7 days
12 | C[C@@H]1CC[C@H]2[C@@H](C)C(=O)O[C@@H]3O[C@@]4(C)CC[C@@H]1[C@]32OO4 [ARTEMISININ] | 14 days | 7.92 | 98% | 100% | – | 7.3 days
13 | C[C@@H]1CCCCC12OOC1(CCCC[C@@H]1C)OO2 (some centres not stated) [WR-148999] | 27.7 days | 7.41 | 99.7% | 100% | 7.55 | 7.7 days
